What follows are compounds tested against Transthyretin (Homo sapiens) (UniProt P02766) (assay: Percentage of WT-TTR (3.6 uM) amyloid fibril formation at pH 4.4 upon incubation with the compound (7.2 uM)).
Summary of the method: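 WT-TTR (7.2 µM, 0.4 mg/mL) in 10 mM phosphate pH 7.2, 100 mM KCl, 1 mM EDTA was preincubated 30 min at 37 °C with inhibitor added from a 1.44 mM DMSO stock. An equal volume of 200 mM acetate pH 4.2 brought the sample to pH 4.4 (3.6 µM TTR, 7.2 µM compound final). Left 72 h at 37 °C, vortexed, turbidity read at 350 and 400 or 500 nm. Run in duplicate or triplicate.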
For O=C(O)c1ccccc1O/N=C/c1c(Cl)cccc1Cl, the Formation was 59%. Fc1cc(F)cc(/C=N/Oc2cccc(C(F)(F)F)c2)c1 gave a Formation of 88%. O=C(O)c1cccc(/C=N/Oc2ccccc2)c1 gave a Formation of 79%. In the case of FC(F)(F)c1ccccc1/C=N/Oc1cc(Cl)cc(Cl)c1, the Formation is reported as 32%. O=C(O)c1ccc(/C=N/Oc2cccc(C(F)(F)F)c2)cc1 gave a Formation of 12%. For O=C(O)c1ccc(O/N=C/c2c(Cl)cccc2Cl)cc1, the Formation was 0%. Oc1c(I)cc(/C=N/Oc2ccccc2)cc1I gave a Formation of 0%. In the case of Oc1c(Br)cc(/C=N/Oc2cc(Cl)cc(Cl)c2)cc1Br, the Formation is reported as 3%. O=C(O)c1cccc(/C=N/Oc2cc(Cl)cc(Cl)c2)c1 showed a Formation of 3%. Work on Fc1cc(F)cc(O/N=C/c2ccccc2C(F)(F)F)c1 yielded a Formation of 71%. O=C(O)c1ccccc1O/N=C/c1cc(Cl)cc(Cl)c1 showed a Formation of 1%. FC(F)(F)c1ccc(/C=N/Oc2cccc(C(F)(F)F)c2)cc1 gave a Formation of 93%. In the case of FC(F)(F)c1ccccc1/C=N/Oc1ccccc1, the Formation is reported as 65%. O=C(O)c1cccc(O/N=C/c2cc(F)cc(F)c2)c1 showed a Formation of 8%. In the case of O=C(O)c1ccc(O/N=C/c2cccc(C(=O)O)c2)cc1, the Formation is reported as 13%. Compound O=C(O)c1ccccc1/C=N/Oc1cc(Cl)cc(Cl)c1 has a Formation of 30%. FC(F)(F)c1cccc(O/N=C/c2ccccc2)c1 gave a Formation of 83%. Oc1c(I)cc(/C=N/Oc2cc(Cl)cc(Cl)c2)cc1I gave a Formation of 4%. O=C(O)c1ccc(/C=N/Oc2cc(F)cc(F)c2)cc1 gave a Formation of 9%. For O=C(O)c1cccc(O/N=C/c2cc(Cl)cc(Cl)c2)c1, the Formation was 0%. FC(F)(F)c1ccc(/C=N/Oc2ccccc2C(F)(F)F)cc1 gave a Formation of 81%. Compound FC(F)(F)c1ccccc1O/N=C/c1cc(Cl)cc(Cl)c1 has a Formation of 33%. In the case of FC(F)(F)c1cccc(/C=N/Oc2cc(Cl)cc(Cl)c2)c1, the Formation is reported as 55%. With O=C(O)c1cccc(/C=N/Oc2ccccc2C(=O)O)c1 the Formation was 87%. For O=C(O)c1cccc(/C=N/Oc2cc(F)cc(F)c2)c1, the Formation was 6%. Compound O=C(O)c1ccccc1/C=N/Oc1ccccc1 has a Formation of 91%. O=C(O)c1ccccc1/C=N/Oc1cccc(C(F)(F)F)c1 showed a Formation of 84%. O=C(O)c1ccc(O/N=C/c2cc(Cl)cc(Cl)c2)cc1 gave a Formation of 9%. For Clc1cc(Cl)cc(O/N=C/c2c(Cl)cccc2Cl)c1, the Formation was 62%. For FC(F)(F)c1cccc(O/N=C/c2ccccc2C(F)(F)F)c1, the Formation was 83%. FC(F)(F)c1cccc(/C=N/Oc2ccccc2C(F)(F)F)c1 showed a Formation of 57%. O=C(O)c1ccc(O/N=C/c2ccccc2C(=O)O)cc1 showed a Formation of 97%. With FC(F)(F)c1cccc(O/N=C/c2cc(Cl)cc(Cl)c2)c1 the Formation was 72%. With O=C(O)c1cccc(O/N=C/c2ccc(C(F)(F)F)cc2)c1 the Formation was 83%. With O=C(O)c1ccc(O/N=C/c2cc(Br)c(O)c(Br)c2)cc1 the Formation was 0%. Work on O=C(O)c1ccccc1O/N=C/c1cccc(C(F)(F)F)c1 yielded a Formation of 74%. Work on O=C(O)c1cccc(O/N=C/c2cc(Br)c(O)c(Br)c2)c1 yielded a Formation of 0%. With FC(F)(F)c1cccc(/C=N/Oc2cccc(C(F)(F)F)c2)c1 the Formation was 83%. With Fc1cc(F)cc(O/N=C/c2cccc(C(F)(F)F)c2)c1 the Formation was 86%. With O=C(O)c1ccc(O/N=C/c2cc(I)c(O)c(I)c2)cc1 the Formation was 1%. For FC(F)(F)c1ccc(/C=N/Oc2ccccc2)cc1, the Formation was 98%. Fc1cc(F)cc(/C=N/Oc2cc(F)cc(F)c2)c1 gave a Formation of 94%. For O=C(O)c1ccccc1O/N=C/c1ccccc1C(F)(F)F, the Formation was 34%. Work on O=C(O)c1ccc(O/N=C/c2cccc(C(F)(F)F)c2)cc1 yielded a Formation of 50%. Compound O=C(O)c1cccc(O/N=C/c2ccccc2C(F)(F)F)c1 has a Formation of 1%. Compound Oc1c(I)cc(/C=N/Oc2cc(F)cc(F)c2)cc1I has a Formation of 3%. For FC(F)(F)c1cccc(O/N=C/c2c(Cl)cccc2Cl)c1, the Formation was 21%.

What follows are compounds tested against Transthyretin (Homo sapiens) (UniProt P02766) (assay: Percentage compound remaining at the conclusion of the acid-mediated fibril formation assay (72 h), assay conditions compound (7.2 uM), WT-TTR (3.6 uM, pH 4.4, 37C)).
Summary of the method: (§1)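 Compound at 7.2 µM was incubated in the dark with or without 3.6 µM WT-TTR under acid fibril conditions (pH 4.4, 37 °C, 72 h). Analytical RP-HPLC peak area of the compound at the end was compared with the area at the start. Measurement error stated as 4%.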
With O=C(O)c1ccc(O/N=C/c2c(Cl)cccc2Cl)cc1 the Activity was 81%. For Oc1c(I)cc(/C=N/Oc2ccccc2)cc1I, the Activity was 79%. O=C(O)c1ccccc1O/N=C/c1cc(Cl)cc(Cl)c1 was tested, and the Activity was 74%. With O=C(O)c1ccc(O/N=C/c2cc(Br)c(O)c(Br)c2)cc1 the Activity was 81%. In the case of O=C(O)c1ccc(O/N=C/c2cc(I)c(O)c(I)c2)cc1, the Activity is reported as 83%. O=C(O)c1cccc(O/N=C/c2ccccc2C(F)(F)F)c1 showed an Activity of 88%.

The compounds below were run against Transthyretin (Homo sapiens) (UniProt P02766) (assay: Percentage compound remaining at the conclusion of the acid-mediated fibril formation assay (72 h) in absence of TTR, assay conditions, compound (7.2 uM), pH 4.4, 37C).
Summary of the method: as §1
O=C(O)c1ccc(O/N=C/c2c(Cl)cccc2Cl)cc1 showed an Activity of 85%. In the case of Oc1c(I)cc(/C=N/Oc2ccccc2)cc1I, the Activity is reported as 24%. For O=C(O)c1ccccc1O/N=C/c1cc(Cl)cc(Cl)c1, the Activity was 4%. For O=C(O)c1ccc(O/N=C/c2cc(Br)c(O)c(Br)c2)cc1, the Activity was 88%. Work on O=C(O)c1ccc(O/N=C/c2cc(I)c(O)c(I)c2)cc1 yielded an Activity of 91%. O=C(O)c1cccc(O/N=C/c2ccccc2C(F)(F)F)c1 showed an Activity of 20%.

These compounds were tested against Transthyretin (Homo sapiens) (UniProt P02766) (assay: Binding stoichiometry to TTR in human blood plasma determined by antibody capture/HPLC method).
Assay type: cell-free
Summary of the method: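 Human blood plasma spiked to 10.8 µM test compound from a 2.16 mM DMSO stock and incubated 24 h at 37 °C. Plasma was precleared with plain Sepharose for 1 h at 4 °C, then split into three aliquots for anti-TTR antibody-resin capture (20 min, 4 °C) in 10 mM Tris pH 8.0, 140 mM NaCl. Resin washed, eluted with 100 mM triethylamine pH 11.5, eluate analysed by HPLC for compound:TTR stoichiometry.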
For O=C(O)c1ccc(O/N=C/c2c(Cl)cccc2Cl)cc1, the Binding stoichiometry was 0.81. Oc1c(I)cc(/C=N/Oc2ccccc2)cc1I showed a Binding stoichiometry of 0.89. Work on Oc1c(Br)cc(/C=N/Oc2cc(Cl)cc(Cl)c2)cc1Br yielded a Binding stoichiometry of 0.69. For O=C(O)c1cccc(/C=N/Oc2cc(Cl)cc(Cl)c2)c1, the Binding stoichiometry was 0.56. O=C(O)c1ccccc1O/N=C/c1cc(Cl)cc(Cl)c1 was tested, and the Binding stoichiometry was under 0.5. With O=C(O)c1cccc(O/N=C/c2cc(F)cc(F)c2)c1 the Binding stoichiometry was under 0.5. Compound Oc1c(I)cc(/C=N/Oc2cc(Cl)cc(Cl)c2)cc1I has a Binding stoichiometry of 0.55. O=C(O)c1ccc(/C=N/Oc2cc(F)cc(F)c2)cc1 was tested, and the Binding stoichiometry was under 0.5. O=C(O)c1cccc(O/N=C/c2cc(Cl)cc(Cl)c2)c1 gave a Binding stoichiometry of under 0.5. O=C(O)c1cccc(/C=N/Oc2cc(F)cc(F)c2)c1 gave a Binding stoichiometry of under 0.5. O=C(O)c1ccc(O/N=C/c2cc(Cl)cc(Cl)c2)cc1 gave a Binding stoichiometry of 0.53. O=C(O)c1ccc(O/N=C/c2cc(Br)c(O)c(Br)c2)cc1 showed a Binding stoichiometry of under 0.5. With O=C(O)c1cccc(O/N=C/c2cc(Br)c(O)c(Br)c2)c1 the Binding stoichiometry was under 0.5. O=C(O)c1ccc(O/N=C/c2cc(I)c(O)c(I)c2)cc1 was tested, and the Binding stoichiometry was under 0.5. In the case of O=C(O)c1cccc(O/N=C/c2ccccc2C(F)(F)F)c1, the Binding stoichiometry is reported as 1. Oc1c(I)cc(/C=N/Oc2cc(F)cc(F)c2)cc1I showed a Binding stoichiometry of 1.83.

Source: ChEMBL document CHEMBL1142707, “Bisaryloxime ethers as potent inhibitors of transthyretin amyloid fibril formation” (J Med Chem, 2005)
